High-throughput results (PubChem)
Most compounds without a hit are left out; they make up all but 2.8% or so of the library.
PP1 inh – PP1-alpha phosphatase inhibitors, primary screen, counter-screen for PP5 inhibitor project, biochemical, fluorescence, OMFP substrate, single point; purified PP1alpha; inhibition, % at 6.7 µM; actives 0.9% (n = 320,000); AID 2235, 2010; Serine/threonine-protein phosphatase PP1-alpha catalytic subunit (Homo sapiens), P62136;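 active = inhibition above the mean inhibition of all tested compounds plus 3 SD, computed separately for each screening campaign, cut at about 15% in these data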
Target sequence (P62136 whole entry, looked up): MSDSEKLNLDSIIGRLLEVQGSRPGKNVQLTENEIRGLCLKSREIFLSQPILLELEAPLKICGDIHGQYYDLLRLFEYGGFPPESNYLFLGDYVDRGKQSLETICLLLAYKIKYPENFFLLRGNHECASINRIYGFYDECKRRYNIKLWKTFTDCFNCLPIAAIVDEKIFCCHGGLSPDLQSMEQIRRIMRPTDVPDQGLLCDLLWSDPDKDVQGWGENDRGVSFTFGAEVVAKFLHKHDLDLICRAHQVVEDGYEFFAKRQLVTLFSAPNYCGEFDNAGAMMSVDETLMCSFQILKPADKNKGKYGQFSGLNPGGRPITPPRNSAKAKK
T cruzi inh – inhibitors of intracellular T. cruzi growth, primary screen, luminescence, NIH3T3 host cells; T. cruzi beta-gal in NIH3T3, 90 h; actives 1.4% (n = 300,000); inhibition, % (test concentration not listed); AID 1885, 2009;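 active = mean inhibition across valid replicates above about 55%, limit read from the data; inconclusive = mean below that limit but half or more replicates reach it; inactive = mean below it, under half of replicates reach it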;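 note: signal also drops with host cell toxicity which is not excluded here; 0% = plate median of DMSO wells and 100% = zero luminescence signal; higher percent means less beta-gal luminescence so fewer parasites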
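Assay system: NIH/3T3 host cells with β-galactosidase reporter T. cruzi; input: 5,000 host fibroblasts per well; compound: single 50 nL compound addition per well in DMSO; timing: ≥90 h infection period, 3 h prior cell attachment; measured by: GalScreen β-gal luminescence, detergent lysis, 60 min; evaluation: percent inhibition of parasite-derived β-gal signal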
p-CIP stab down – p/CIP-EGFP fusion destabilizers, primary screen, fluorescence, F442A cells; Q05BA5; 16 h; decrease of EGFP signal, % at 10 µM; actives 0.01% (n = 290,000); AID 1984, 2009;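 active = EGFP signal decrease of at least 30% at 10 µM or well 3 SD below plate mean, unless failing retest; inactive = the rest, including hits failing retest or dose response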
UBC13 polyUb – UBC13 polyubiquitin chain formation inhibitors, primary screen, biochemical, TR-FRET, uHTS; Ubiquitin-conjugating enzyme E2 N (Homo sapiens), P61088; AID 485273, 2010; inhibition, % at 20 µM; actives 0.47% (n = 330,000); in the data active = inhibition above about 45%, passing the limit was not always enough; inconclusive = no clear call, values can overlap the other calls
Target sequence (P61088 whole entry, looked up): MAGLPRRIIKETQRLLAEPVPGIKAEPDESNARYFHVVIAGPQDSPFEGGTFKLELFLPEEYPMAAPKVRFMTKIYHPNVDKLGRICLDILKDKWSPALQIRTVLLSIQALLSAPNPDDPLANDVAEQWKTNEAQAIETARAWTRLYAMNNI
AI-2 QS modul – Vibrio harveyi AI-2 quorum sensing modulators, primary screen, JMH597 strain, luminescence/OD600 ratio. Vibrio harveyi JMH597 AI-2 luminescence/OD600 ratio, 9 h; hits give low values; strain lacks LuxN and CqsS sensors; 0 = neutral-control median. activity change, % at 7.5 µM. actives 0.4% (n = 300,000). AID 2094, 2009; in the data active = activity change below about -75%, passing the limit was not always enough; inconclusive = no clear call, values can overlap the other calls;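 note: luminescence divided by OD600 gain over 9 h not by final OD600 alone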
JMH597 growth – Vibrio harveyi growth inhibition, confirmation, counter-screen for AI-2 quorum sensing project, JMH597 strain, OD600 absorbance. growth inhibition, % at 7.5 µM. actives 1% (n = 750). shares compounds with AI-2 QS modul. AID 2726, 2010. 9 h; lacks LuxN and CqsS sensors;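 active = every replicate shows growth inhibition above 50%; inconclusive = at least half, but not all, replicates pass that cutoff; inactive = fewer than half of replicates pass it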
BB721 const-QS lum – luminescence inhibition in constitutive-on V. harveyi, confirmation, counter-screen for LuxS inhibitor project, strain BB721, luminescence readout; shares compounds with AI-2 QS modul; actives 95% (n = 750); Vibrio harveyi BB721 luminescence, 9 h; inhibition, % at 7.5 µM;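 active = inhibition above about 80% in every replicate, not just on average, limit read from the data; inconclusive = at least half of replicates past the limit, but not all; inactive = fewer than half of replicates past the limit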
BB721 growth rt – growth inhibition of V. harveyi BB721, confirmation, cytotoxicity control for AI-2 quorum sensing inhibitors, strain BB721, absorbance OD600; shares compounds with AI-2 QS modul; Vibrio harveyi BB721 growth, 9 h; growth inhibition, % at 7.5 µM; actives 3% (n = 750);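 active = every replicate shows growth inhibition above 50%; inconclusive = at least half but not all replicates above 50% inhibition; inactive = under half of replicates above 50% inhibition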
AI-2 QS JMH597 – Vibrio harveyi AI-2 signaling luminescence modulation – JMH597 strain, confirmation | shares compounds with AI-2 QS modul | Vibrio harveyi JMH597 AI-2 quorum sensing luminescence, 9 h; luxN and CqsS knockout, AI-2 only | inhibition, % at 7.5 µM | actives 97% (n = 750) | AID 2736, 2010;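 active = every replicate shows more than 75% inhibition of signal versus neutral control wells; inconclusive = half to three quarters of replicates exceed 75% inhibition; inactive = fewer than half of replicates exceed 75% inhibition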
* hit, by the source's call; ? = inconclusive; · = no result shown.

SMILES	PP1 inh	T cruzi inh	p-CIP stab down	UBC13 polyUb	AI-2 QS modul	JMH597 growth	BB721 const-QS lum	BB721 growth rt	AI-2 QS JMH597
S=c1[nH]nc(COc2ccc(Cl)cc2Cl)n1-c1ccccc1	4	9	-6	-6	15	·	·	·	·
CCCCCCOc1ccc(N2C(=O)CC(SCCN)C2=O)cc1 (stereo unspecified)	0	-1	-2	13	-85*	28	88*	6	96*
NC(=S)Nc1cc(Cl)cc(Cl)c1	-3	11	-17	1	-82*	-12	65	-22	?
Cc1cc(C)c2c(n1)SCC(=O)N2CC(=O)Nc1cc(F)ccc1F	0	-2	0	-5	32	·	·	·	·
Cc1ccc(O)c(NC(=O)CCC2CCCCC2)c1	2	-11	0	-7	-84*	17	93*	17	95*
Cc1cccc(OCc2nnc(SCC(=O)N3CCCCC3)o2)c1	0	4	-7	4	25	·	·	·	·
COc1ccc(Cc2nc(-c3ccccc3)no2)cc1	-1	13	4	11	-93*	13	98*	-44	98*
CCc1cccc(OCC(=O)Nc2ccc(S(=O)(=O)N3CCCC3)cc2)c1	1	2	-22	-9	-90*	43	97*	?	98*
COc1c(N2CCN(C(=S)Nc3ccccc3)C(C)C2)c(F)cc2c(=O)c(C(=O)O)cn(C3CC3)c12 (stereo unspecified)	·	·	4	·	·	·	·	·	·
C(=N\NCc1ccccc1)/c1ccc2ncccc2c1	-1	-1	-8	?	-95*	0	98*	-7	99*
NC(=O)[C@@H]1CCCCNc2c(F)cc([N+](=O)[O-])cc2C(=O)N[C@@H](CCCN=C(N)N)C(=O)NCC(=O)N1	2	-4	3	24	9	·	·	·	·
Cc1cccc(OCC(=O)Nc2ccc(S(=O)(=O)N3CCCC3)cc2)c1	1	-19	0	-2	-97*	9	99*	-3	100*
Cc1cccc(-c2noc(CCc3ccccc3)n2)c1	-2	-1	0	7	-78*	17	94*	0	96*
COc1ccc(CN=Cc2c(O)[nH]c3ccccc23)cc1	-8	17	6	2	-90*	22	96*	3	97*
Cc1cc(=O)oc2cc(OCC3CC(c4ccccc4)=NO3)ccc12 (stereo unspecified)	-2	-1	6	2	-86*	21	95*	35	96*
CC(C)(C)c1cc(CCC(=O)NCC2CCCO2)cc(C(C)(C)C)c1O (stereo unspecified)	2	17	-6	-4	48	·	·	·	·
CN(C)S(=O)(=O)c1ccc(NC(=O)COC(=O)c2ccccn2)cc1	-4	-7	0	1	-87*	-10	96*	5	97*
Cc1ccc(S(=O)(=O)N2[C@@H](c3ccc(Cl)cc3)C(C(=O)O)=CC[C@H]2c2cccc(Cl)c2)cc1	7	·	·	-12	·	·	·	·	·
Nc1ccc(-c2cc(-c3ccc(N)cc3)nc(-c3ccccc3)n2)cc1	4	8	6	8	21	·	·	·	·
CCc1ccc(C(=O)NNC(=O)CN2C(=O)NC(CC)(c3ccccc3)C2=O)cc1 (stereo unspecified)	-2	0	·	3	-83*	5	88*	8	94*
CSc1ccc(C=NNc2ccc(S(=O)(=O)Nc3ccccc3C(=O)O)cc2[N+](=O)[O-])cc1	·	·	·	-96	·	·	·	·	·
Cc1ccccc1N1CCN(CCCN2C(=O)CC(=C(c3ccccc3)c3ccccc3)C2=O)CC1	3	10	-7	2	40	·	·	·	·
CCCCN1C(=N)N([C@@H](C)CN2CCC[C@H]2CN2C(N)=NC[C@@H]2Cc2ccccc2)C[C@H]1[C@H](C)CC	·	·	·	19	·	·	·	·	·
Cc1cccc(OCC(=O)Nc2cc(C)ccc2O)c1	-2	1	-4	1	-85*	34	96*	29	97*
COC(=O)c1cccc(Nc2nc(-c3cccnc3)nc3ccccc23)c1	1	50	-8	27	24	·	·	·	·
SMILES	PP1 inh	T cruzi inh	p-CIP stab down	UBC13 polyUb	AI-2 QS modul	JMH597 growth	BB721 const-QS lum	BB721 growth rt	AI-2 QS JMH597
Cc1ccc(Oc2ccc(NC(=O)c3ccco3)cc2)cc1	-2	-21	3	4	-97*	43	100*	?	100*
Brc1ccc(CSc2nnc(-c3cccnc3)o2)cc1	0	-5	-9	-18	-94*	1	98*	0	99*
Cc1ccc(Cc2cnc(NC(=O)c3ccco3)s2)cc1	1	-13	4	7	-86*	27	97*	?	98*
Cc1ccc(CNC(=O)c2c(-c3ccccc3)sc3ccccc23)o1	·	·	·	10	·	·	·	·	·
COc1ccc(NC(=O)NS(=O)(=O)c2ccc(C)cc2)cc1OC	·	·	·	-4	·	·	·	·	·
O=C(NC1CCCCCCC1)c1ccccc1O	-2	-11	5	6	29	·	·	·	·
CCOc1ccc(NC(=O)CN2C(=O)CSC(C)C2=O)cc1 (stereo unspecified)	-3	0	-8	10	-78*	16	91*	10	93*
CCCCc1ccc(NC(=O)CSc2nc3ncccc3[nH]2)cc1	2	12	-29	6	-88*	3	93*	7	96*
CN(C)S(=O)(=O)c1ccc(C(=O)OCn2nnc3ccccc3c2=O)cc1	-1	-6	10	-5	-89*	28	96*	37	97*
CCOC(=O)c1c(NC(=O)Cc2ccccc2)sc2c1CC(C)(C)NC2(C)C	0	29	-11	43	-6	·	·	·	·
COC(=O)c1cccc(NC(=O)Cn2cnc3ccccc3c2=O)c1	0	0	-7	6	-94*	12	99*	1	99*
Nc1ccccc1S(=O)(=O)NCCCCc1ccccc1	2	-18	-19	5	-89*	-4	95*	5	96*
CC1(c2ccc3c(c2)OCO3)NC(=O)N(CC(=O)Nc2ccc(N3CCOCC3)cc2)C1=O (stereo unspecified)	0	6	-2	-6	-88*	0	88*	-6	94*
O=C(O)c1ccc2c(c1)C(=O)N(c1nccs1)C2=O	-5	-1	0	8	17	·	·	·	·
